Consider one substance from publication PMC11700703 (Nature cardiovascular research, 2024).

In assay [1] the target is cTnI binding to immune-captured ATP synthase (UniProt P19429+P31399). The experiment in a line: Inhibition of cTnI binding to ATP synthase by ELISA. The class given is rat heart mitochondria; recombinant human cTnI. As to conditions: P888 2μM. Put shortly: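 ELISA on anti-ATP synthase antibody plates blocked with 2% BSA. Plates were co-incubated with solubilized rat heart mitochondria (4 μg) and recombinant human cTnI (2 μg) ± test peptide (2 μM). After washing, bound cTnI was detected with HRP anti-cTnI antibody (1:5000, 1 h), then TMB, stopped with 2N sulfuric acid; absorbance at 450 nm.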
In general terms: In an ELISA, binding on a coated surface is turned into a signal by an enzyme label.

Assay [2] deals with mitochondria of rat hearts after myocardial IR. In words: Rat in vivo LAD ligation IR: mitochondrial oxygen consumption after IR. As to conditions: 3mg/kg IP at reperfusion, 24 hours after reperfusion, n=15.
Assay [3] concerns F1FO-ATP synthase (ATPase activity). The experiment in a line: F1FO-ATPase activity assay. It is filed as biochemical, rat. As to conditions: P888 (2μM) co-incubation with cTnI (2μg); n=3 independent experiments. Put shortly:
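Rat heart mitochondria (4 μg, solubilized) were captured on anti-ATP synthase antibody plates and co-incubated with recombinant human cTnI (2 μg) ± test peptide (2 μM). Absorbance was read over 120 min. Oligomycin served as negative control. n=3 independent experiments, each in 3–4 replicates; two-way ANOVA with Sidak correction.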

“Also recorded” adds a separate entry of the source.

cTnI binding to immune-captured ATP synthase, sequence (P19429 whole entry): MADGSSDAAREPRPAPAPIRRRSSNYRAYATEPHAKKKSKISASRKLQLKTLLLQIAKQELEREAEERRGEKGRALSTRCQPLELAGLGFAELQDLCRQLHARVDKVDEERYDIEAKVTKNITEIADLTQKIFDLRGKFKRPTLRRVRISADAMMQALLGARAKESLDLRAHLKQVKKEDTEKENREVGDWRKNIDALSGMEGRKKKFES
cTnI binding to immune-captured ATP synthase, sequence (P31399 2-161 limits assumed): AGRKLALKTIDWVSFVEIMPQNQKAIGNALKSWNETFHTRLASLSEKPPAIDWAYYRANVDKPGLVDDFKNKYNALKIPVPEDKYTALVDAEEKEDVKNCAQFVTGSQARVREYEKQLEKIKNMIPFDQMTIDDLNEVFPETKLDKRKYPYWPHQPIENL

Take A2GRKLALKTI11 [P888]: the “inhibition of cTnI binding to the immune-captured ATP synthase” value in assay [1] (cTnI (2μg), n=3) was ~ 78%. Moreover, the “inhibition of cTnI binding to ATP synthase” value in assay [1] (n=3, result in words) was “binding is inhibited in the presence of P888; also recorded: inhibited cTnI binding to ATP synthase”. Also, the “mitochondrial respiration after IR” value in assay [2] was “no significant effect of P888 on mitochondrial function”. In addition, in assay [3], the “prevention of cTnI-induced increase in ATPase activity” value is “blocked the cTnI-induced increase in ATPase activity; also recorded: P888 co-incubation prevents this effect; also recorded: inhibited cTnI-induced increase in ATPase activity in vitro”.
